Measurements pooled from the literature.
Compare with care: the assays were run in different laboratories.
Observed: cell growth or viability

SMILES | cell line | method | time | IC50
CN(C)CCCOc1cc(NC(=O)c2cc(Cl)cc(C(=O)Nc3cc(OCCCN(C)C)c4ccccc4n3)n2)nc2ccccc12 | U2OS | ATP luminescence | 72 h | 1800 nM
Cc1cc(NC(=O)c2cccc3cc(-c4cccc5[nH]nc(N)c45)ccc23)ccc1F | mouse BMDM | CCK-8 | 72 h | 93 nM
CC(C)[C@H](N)C(=O)N1CCC[C@H]1B(O)O | NB-4 | ATP luminescence | 48 h | 100 nM
COc1cc(OC)c2c(=O)cc(-c3ccc(N(C)C)cc3)oc2c1-c1c(OC)cc(OC)c2c(=O)cc(-c3ccc(N(C)C)cc3)oc12 | HeLa | MTT | 48 h | 43800 nM
CC(=O)Oc1ccc2c(c1)C(C)=CC(C)(C)N2Cc1ccccc1 | PLC5 | MTT | 72 h | 18000 nM
O=C(Nc1cc(OCCN2CCCC2)c2ccccc2n1)c1cc(Cl)cc(C(=O)Nc2cc(OCCN3CCCC3)c3ccccc3n2)n1 | U2OS | ATP luminescence | 72 h | 2300 nM
COc1nc(OCc2cccc(-c3ccccc3)c2C)ccc1CNCCNC(C)=O | HCT-8 | MTT |  | 3900 nM
C#CCOc1cc(C(=O)Nc2cc(OCCCN)c3ccccc3n2)nc(C(=O)Nc2cc(OCCCN)c3ccccc3n2)c1 | U2OS | ATP luminescence | 72 h | 2300 nM
COc1ccc(O)c(/C=N/c2nc(SC)nn2-c2ccc(C(=O)O)cc2)c1 | RPE-1 | MTT |  | 35200 nM
NCCOc1cc(C(=O)Nc2cc(OCCN)c3ccccc3n2)nc(C(=O)Nc2cc(OCCN)c3ccccc3n2)c1 | U2OS | ATP luminescence | 72 h | 16800 nM
COc1cc(-c2ncn(/C=C\C(=O)OC(C)C)n2)cc(C(F)(F)F)c1 | NB-4 |  | 72 h | 169 nM
NCCCOc1cc(NC(=O)c2cc(Cl)cc(C(=O)Nc3cc(OCCCN)c4ccccc4n3)n2)nc2ccccc12 | U2OS | ATP luminescence | 72 h | 300 nM
Nc1ncc(-c2cnn(C3CCNCC3)c2)cc1-c1nnc(CC2CC2)o1 | NB-4 | trypan blue | 72 h | 846 nM
CSc1nc(/N=C/c2cc(C)ccc2O)n(-c2ccc(C(=O)O)cc2)n1 | RPE-1 | MTT |  | 36000 nM
CN(C)CCCOc1cc(NC(=O)c2cccc(C(=O)Nc3cc(OCCCN(C)C)c4ccccc4n3)n2)nc2ccccc12 | U2OS | ATP luminescence | 72 h | 2100 nM
COC(=O)c1ccc(-n2nc(SC)nc2N)cc1 | RPE-1 | MTT |  | 37300 nM
COC(=O)C(C)n1c(C=O)ccc1CO (stereo not drawn) | Hepa-1c1c7 | crystal violet | 48 h | > 100000 nM
Cc1ccc(C(=O)Nc2ccc(Oc3cc4cnn(C)c4cc3-c3cn[nH]c3)c(F)c2)c(=O)n1-c1ccc(F)cc1 | Hs746T | ATP luminescence |  | 34 nM
Cc1ccc(O)c(/C=N/c2nc(Oc3ccccc3)nn2-c2ccc(C(=O)O)cc2)c1 | RPE-1 | MTT |  | 33700 nM
CN1c2ccccc2C(=O)N2[C@H](C(=O)Nc3ccc(/C=C/C(=O)NO)cc3)Cc3c([nH]c4ccccc34)[C@@H]12 | HEL |  |  | 340 nM
COc1cccc2c1C(=O)c1c(O)c3c(c(O)c1C2=O)C[C@@](O)(C(=O)CO)C[C@@H]3O[C@H]1C[C@H](N)[C@H](O)[C@H](C)O1 | RPE-1 | MTT |  | 22600 nM
CC(C)C[C@H](NC(=O)[C@H](Cc1ccccc1)NC(=O)c1cnccn1)B(O)O | RL95-2 | ATP luminescence |  | 12 nM
CSc1nc(/N=C/c2ccc(O)cc2)n(-c2ccc(C(=O)O)cc2)n1 | RPE-1 | MTT |  | 39100 nM
N[C@@H](CC(=O)N1CCN(C(c2ccc(F)cc2)c2ccc(F)cc2)CC1)C(=O)N1Cc2ccccc2C1 | NB-4 | ATP luminescence | 48 h | 1330 nM
COc1cc(Nc2nccc(-c3cnn4nc(OC)ccc34)n2)cc(C(F)(F)F)c1 | RL95-2 | ATP luminescence |  | 1000 nM
COc1ccc(O)c(/C=N/c2nc(Oc3ccccc3)nn2-c2ccc(C(=O)O)cc2)c1 | RPE-1 | MTT |  | 33100 nM
NCCOc1cc(C(=O)Nc2cc(OCCN3CCCC3)c3ccccc3n2)nc(C(=O)Nc2cc(OCCN3CCCC3)c3ccccc3n2)c1 | U2OS | ATP luminescence | 72 h | 200 nM
CC[C@@H](C)[C@H](N)C(=O)N1Cc2ccccc2C1 | HEL | ATP luminescence | 48 h | > 60000 nM
CSc1nc(/N=C/c2cccc(O)c2)n(-c2ccc(C(=O)O)cc2)n1 | RPE-1 | MTT |  | 34600 nM
NCCCOc1cc(NC(=O)c2cccc(C(=O)Nc3cc(OCCCN)c4ccccc4n3)n2)nc2ccccc12 | U2OS | ATP luminescence | 72 h | 1500 nM
